Measurements reported in ChEMBL document CHEMBL3352809, “Discovery of a Negative Allosteric Modulator of GABAB Receptors” (ACS Med Chem Lett, 2014).
pIC50: −log10 of the molar value. The source made the active and inactive calls. The calls are words filed in the database; no cut-off is given here.

Tests used:
[1] = test system: HEK293; test: Effect on ERK1/2 protein expression in HEK293 cells at 100 uM by immunoblotting; format: functional, cell-based; details: Homo sapiens
How it was run: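 ERK1/2 phosphorylation in HEK293 cells overexpressing GABA_B receptors (GB1 + GB2), stimulated with baclofen (100 μM) or CGP7930 (100 μM), with or without test compound at 100 μM. Data are mean SEM of three independent experiments. Significance was taken versus agonist alone.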

[2] = molecular target: Metabotropic glutamate receptor 2 (Homo sapiens) (UniProt Q14416); test: Negative allosteric modulation of mGluR2 (unknown origin) expressed in HEK293 cells co-expressing Gqi9 G-protein assessed as inhibition of glutamate-induced Ca2+ release at 50 uM by fluorescence assay; format: functional, cell-based
Sequence of Metabotropic glutamate receptor 2 (Homo sapiens) (Q14416 19-872 limits assumed): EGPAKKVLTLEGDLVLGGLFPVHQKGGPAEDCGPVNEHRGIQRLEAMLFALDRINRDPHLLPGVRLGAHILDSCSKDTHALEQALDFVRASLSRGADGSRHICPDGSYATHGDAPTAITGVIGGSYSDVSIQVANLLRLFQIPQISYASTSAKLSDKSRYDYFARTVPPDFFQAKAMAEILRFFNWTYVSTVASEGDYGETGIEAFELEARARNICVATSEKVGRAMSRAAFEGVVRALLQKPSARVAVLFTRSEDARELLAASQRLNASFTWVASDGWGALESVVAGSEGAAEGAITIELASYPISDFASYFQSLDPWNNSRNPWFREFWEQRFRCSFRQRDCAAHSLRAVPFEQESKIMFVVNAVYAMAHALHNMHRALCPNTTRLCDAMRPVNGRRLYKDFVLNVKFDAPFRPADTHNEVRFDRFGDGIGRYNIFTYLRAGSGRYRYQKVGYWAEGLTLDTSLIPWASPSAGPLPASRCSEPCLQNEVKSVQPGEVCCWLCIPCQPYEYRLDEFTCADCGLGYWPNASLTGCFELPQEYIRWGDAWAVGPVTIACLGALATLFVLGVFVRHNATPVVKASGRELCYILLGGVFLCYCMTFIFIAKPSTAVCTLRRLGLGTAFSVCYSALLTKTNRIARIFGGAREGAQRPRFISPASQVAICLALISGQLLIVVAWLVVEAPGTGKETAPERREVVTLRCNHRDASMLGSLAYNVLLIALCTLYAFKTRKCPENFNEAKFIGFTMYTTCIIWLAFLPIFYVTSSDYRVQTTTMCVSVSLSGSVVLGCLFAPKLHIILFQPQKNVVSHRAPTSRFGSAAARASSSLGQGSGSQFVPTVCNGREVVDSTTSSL
How it was run: (§1)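 Test compound was at 50 μM. Agonists were GABA 100 μM for GABA_B and glutamate 10 μM for mGluR1, 2 and 5. Response was compared with agonist alone. Data are mean SEM of three independent experiments.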

[3] = molecular target: T1, GABA-B receptor (Homo sapiens) (UniProt Q9UBS5+O75899); test: Negative allosteric modulation of recombinant HA-tagged GB1 subunit/Flag-tagged GB2 subunit receptor (unknown origin) expressed in HEK293 cells co-expressing Gqi9 G-protein assessed as inhibition of GABA-induced Ca2+ release at 50 uM by fluorescence assay; format: functional, cell-based; how it was run: as §1
[4] = molecular target: Metabotropic glutamate receptor 5 (Homo sapiens) (UniProt P41594); test: Negative allosteric modulation of mGluR5 (unknown origin) expressed in HEK293 cells assessed as inhibition of glutamate-induced Ca2+ release at 50 uM by fluorescence assay; format: functional, cell-based; how it was run: as §1
Sequence of Metabotropic glutamate receptor 5 (Homo sapiens) (P41594 21-1212 limits assumed): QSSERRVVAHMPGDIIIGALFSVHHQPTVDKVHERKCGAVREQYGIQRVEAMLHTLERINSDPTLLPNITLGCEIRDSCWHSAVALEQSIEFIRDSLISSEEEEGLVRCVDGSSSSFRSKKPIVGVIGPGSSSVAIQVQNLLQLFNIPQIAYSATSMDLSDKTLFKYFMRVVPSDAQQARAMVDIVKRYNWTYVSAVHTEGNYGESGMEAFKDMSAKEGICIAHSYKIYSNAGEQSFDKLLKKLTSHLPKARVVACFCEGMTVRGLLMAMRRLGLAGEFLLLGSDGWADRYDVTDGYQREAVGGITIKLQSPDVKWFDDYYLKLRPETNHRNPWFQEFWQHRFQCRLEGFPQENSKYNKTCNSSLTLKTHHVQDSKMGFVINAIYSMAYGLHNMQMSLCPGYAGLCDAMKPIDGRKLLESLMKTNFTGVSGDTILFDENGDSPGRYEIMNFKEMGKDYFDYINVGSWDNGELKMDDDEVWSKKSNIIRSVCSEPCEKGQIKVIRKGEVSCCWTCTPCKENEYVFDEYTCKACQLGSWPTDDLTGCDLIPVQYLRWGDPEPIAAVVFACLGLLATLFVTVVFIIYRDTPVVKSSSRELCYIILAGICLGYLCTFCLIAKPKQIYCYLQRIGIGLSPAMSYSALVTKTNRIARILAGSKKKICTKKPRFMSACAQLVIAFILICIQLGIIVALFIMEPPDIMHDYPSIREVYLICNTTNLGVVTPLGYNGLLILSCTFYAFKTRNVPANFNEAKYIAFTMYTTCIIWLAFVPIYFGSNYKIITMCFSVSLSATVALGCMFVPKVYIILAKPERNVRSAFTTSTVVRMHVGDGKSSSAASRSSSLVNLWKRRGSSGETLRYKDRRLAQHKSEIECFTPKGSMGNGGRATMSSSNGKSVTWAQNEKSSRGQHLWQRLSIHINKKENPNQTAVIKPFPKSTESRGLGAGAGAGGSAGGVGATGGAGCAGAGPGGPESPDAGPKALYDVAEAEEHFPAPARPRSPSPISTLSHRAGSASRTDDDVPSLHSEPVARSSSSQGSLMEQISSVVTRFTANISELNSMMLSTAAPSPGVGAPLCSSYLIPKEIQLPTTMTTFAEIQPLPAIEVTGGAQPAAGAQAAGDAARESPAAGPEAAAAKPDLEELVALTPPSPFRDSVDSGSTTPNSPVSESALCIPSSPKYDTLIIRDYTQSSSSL

[5] = molecular target: T1, GABA-B receptor (Homo sapiens); test: (§2) Negative allosteric modulation of recombinant HA-tagged GB1 subunit/Flag-tagged GB2 subunit receptor (unknown origin) expressed in HEK293 cells co-expressing Gqi9 G-protein assessed as inhibition of GABA-induced IP production by liquid scintillation counting; format: cell-based
How it was run: (§3)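 IP3 formation in HEK293 cells overexpressing GABA_B receptors (GB1 + GB2) and Gq_i9 chimeric proteins. Compounds were tested at 100 μM against GABA 1 μM, with GABA dose-response curves run with or without compound. Inhibition curves were run with compound titrated in the presence of 1 μM GABA to derive IC50. Data are mean SEM of three independent experiments.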

[6] = molecular target: GABA-B receptor (Homo sapiens, UniProt O75899+Q9UBS5); test: as §2; format: cell-based; how it was run: as §3
Sequence of GABA-B receptor (Q9UBS5 whole entry): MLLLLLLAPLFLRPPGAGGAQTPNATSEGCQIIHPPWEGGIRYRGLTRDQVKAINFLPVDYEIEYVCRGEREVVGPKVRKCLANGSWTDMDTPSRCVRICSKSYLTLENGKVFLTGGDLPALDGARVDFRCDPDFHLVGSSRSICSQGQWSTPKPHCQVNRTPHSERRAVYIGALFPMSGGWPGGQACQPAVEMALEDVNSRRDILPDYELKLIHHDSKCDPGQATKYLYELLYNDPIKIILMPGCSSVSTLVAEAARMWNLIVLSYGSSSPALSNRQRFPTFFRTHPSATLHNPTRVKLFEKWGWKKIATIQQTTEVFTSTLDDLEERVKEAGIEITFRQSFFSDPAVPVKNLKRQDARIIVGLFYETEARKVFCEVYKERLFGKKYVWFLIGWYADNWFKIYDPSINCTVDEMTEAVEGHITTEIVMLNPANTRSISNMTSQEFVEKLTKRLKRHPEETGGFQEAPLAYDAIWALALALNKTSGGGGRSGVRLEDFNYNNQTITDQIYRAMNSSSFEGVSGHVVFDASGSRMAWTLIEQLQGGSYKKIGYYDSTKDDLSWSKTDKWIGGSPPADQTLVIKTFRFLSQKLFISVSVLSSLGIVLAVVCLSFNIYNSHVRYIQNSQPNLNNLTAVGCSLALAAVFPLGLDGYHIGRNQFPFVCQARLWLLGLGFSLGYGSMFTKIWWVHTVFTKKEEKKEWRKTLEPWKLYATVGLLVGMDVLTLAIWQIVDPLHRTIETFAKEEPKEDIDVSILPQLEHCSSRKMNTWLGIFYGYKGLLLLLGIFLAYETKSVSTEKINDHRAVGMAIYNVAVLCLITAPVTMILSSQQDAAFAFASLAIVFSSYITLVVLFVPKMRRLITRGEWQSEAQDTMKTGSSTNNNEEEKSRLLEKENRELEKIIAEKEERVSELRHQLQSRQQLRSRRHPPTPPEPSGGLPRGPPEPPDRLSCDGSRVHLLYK
Sequence of GABA-B receptor (O75899 whole entry): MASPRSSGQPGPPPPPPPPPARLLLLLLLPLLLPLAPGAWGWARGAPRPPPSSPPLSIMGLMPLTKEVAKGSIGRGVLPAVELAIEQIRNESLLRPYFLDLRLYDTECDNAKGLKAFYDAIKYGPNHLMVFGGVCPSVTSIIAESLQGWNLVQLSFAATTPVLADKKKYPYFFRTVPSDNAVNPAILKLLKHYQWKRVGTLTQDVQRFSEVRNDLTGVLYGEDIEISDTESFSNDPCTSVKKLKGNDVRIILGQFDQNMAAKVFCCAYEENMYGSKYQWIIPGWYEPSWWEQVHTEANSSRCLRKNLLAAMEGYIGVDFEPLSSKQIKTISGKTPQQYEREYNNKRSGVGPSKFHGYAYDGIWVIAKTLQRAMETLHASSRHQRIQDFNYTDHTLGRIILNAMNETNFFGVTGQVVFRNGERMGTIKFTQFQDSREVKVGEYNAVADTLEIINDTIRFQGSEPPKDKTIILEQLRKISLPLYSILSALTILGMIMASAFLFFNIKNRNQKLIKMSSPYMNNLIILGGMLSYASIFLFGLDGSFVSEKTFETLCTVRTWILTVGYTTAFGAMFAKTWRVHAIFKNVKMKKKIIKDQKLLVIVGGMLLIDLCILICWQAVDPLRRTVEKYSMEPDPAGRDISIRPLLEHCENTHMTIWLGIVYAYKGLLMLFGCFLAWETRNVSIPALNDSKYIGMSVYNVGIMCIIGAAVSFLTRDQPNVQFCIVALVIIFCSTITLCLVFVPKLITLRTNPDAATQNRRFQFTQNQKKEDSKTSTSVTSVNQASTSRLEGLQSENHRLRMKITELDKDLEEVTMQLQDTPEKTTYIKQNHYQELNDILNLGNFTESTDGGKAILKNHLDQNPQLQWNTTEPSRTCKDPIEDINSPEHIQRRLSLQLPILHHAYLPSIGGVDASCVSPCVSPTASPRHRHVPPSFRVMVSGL

[7] = molecular target: T1, GABA-B receptor (Homo sapiens); test: Displacement of [3H]CGP54626 from recombinant HA-tagged GB1 subunit/Flag-tagged GB2 subunit receptor (unknown origin) expressed in CHO cells up to 100 uM by scintillation proximity assay; format: cell-based
[8] = molecular target: Metabotropic glutamate receptor 1 (Homo sapiens) (UniProt Q13255); test: Negative allosteric modulation of mGluR1 (unknown origin) expressed in HEK293 cells assessed as inhibition of glutamate-induced Ca2+ release at 50 uM by fluorescence assay; format: functional, cell-based; how it was run: as §1
Sequence of Metabotropic glutamate receptor 1 (Homo sapiens) (Q13255 19-1194 limits assumed): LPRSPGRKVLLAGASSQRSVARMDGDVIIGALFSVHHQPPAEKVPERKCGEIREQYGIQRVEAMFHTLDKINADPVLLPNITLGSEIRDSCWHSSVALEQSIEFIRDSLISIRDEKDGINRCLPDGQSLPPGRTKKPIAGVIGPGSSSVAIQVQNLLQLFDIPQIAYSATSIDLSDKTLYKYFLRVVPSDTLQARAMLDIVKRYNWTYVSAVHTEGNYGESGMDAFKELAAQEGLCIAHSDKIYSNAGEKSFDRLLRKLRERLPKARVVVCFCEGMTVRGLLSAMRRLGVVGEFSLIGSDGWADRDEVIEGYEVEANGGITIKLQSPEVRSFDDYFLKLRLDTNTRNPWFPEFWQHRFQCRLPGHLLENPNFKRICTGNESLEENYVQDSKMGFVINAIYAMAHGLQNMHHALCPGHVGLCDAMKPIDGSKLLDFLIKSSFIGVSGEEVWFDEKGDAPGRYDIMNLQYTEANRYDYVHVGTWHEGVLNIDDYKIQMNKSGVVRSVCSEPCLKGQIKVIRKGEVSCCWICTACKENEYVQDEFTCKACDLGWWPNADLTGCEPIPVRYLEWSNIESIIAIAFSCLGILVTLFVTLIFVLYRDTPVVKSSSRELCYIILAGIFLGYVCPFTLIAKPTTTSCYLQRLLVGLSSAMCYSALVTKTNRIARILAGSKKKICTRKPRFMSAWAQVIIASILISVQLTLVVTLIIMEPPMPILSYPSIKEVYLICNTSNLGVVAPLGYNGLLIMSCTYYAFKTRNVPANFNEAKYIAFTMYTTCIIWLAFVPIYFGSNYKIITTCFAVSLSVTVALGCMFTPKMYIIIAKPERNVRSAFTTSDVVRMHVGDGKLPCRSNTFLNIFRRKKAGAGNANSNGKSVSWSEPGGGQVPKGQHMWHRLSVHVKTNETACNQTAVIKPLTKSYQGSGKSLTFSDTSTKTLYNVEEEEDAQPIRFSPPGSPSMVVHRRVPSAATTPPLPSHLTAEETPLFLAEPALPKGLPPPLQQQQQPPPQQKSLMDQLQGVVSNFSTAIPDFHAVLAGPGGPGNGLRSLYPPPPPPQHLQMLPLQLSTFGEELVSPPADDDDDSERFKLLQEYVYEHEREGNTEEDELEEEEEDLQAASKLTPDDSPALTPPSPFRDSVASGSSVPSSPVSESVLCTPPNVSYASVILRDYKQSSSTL

Row | inhibition [2] | inhibition [3] | inhibition [4] | inhibition [5] | pIC50 [6] | inhibition [7] | inhibition [8] | SMILES | inhibition [1]
1 | – | – | – | – | – | – | – | COC(O)CC(O)c1cc(C(C)(C)C)c(O)c(C(C)(C)C)c1 (stereo not given) | inactive
2 | inactive | Active | inactive | Dose-dependent effect | 4.42 | inactive | inactive | CC(C)(C)c1cc(/C=C/C(=O)C(=O)O)cc(C(C)(C)C)c1O | –
3 | – | – | – | Dose-dependent effect | 4.67 | – | – | CC(C)(C)c1cc(/C=C/C=O)cc(C(C)(C)C)c1O | –
